As usually defined, the Ki is a dissociation constant, usually derived from enzyme kinetics or from competition with a known ligand. The low end stands for higher affinity, the high end for lower affinity.

One series has as its system Mus musculus. Kind of series: Antidepressant activity in Swiss Webster (Harlan) mouse assessed as decrease in immobility time at 20 mg/kg, ip after 30 mins by forced swim test. The series is classed as functional, organism-based. In short, it runs like this:
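Mice housed five per cage on 12 h light/dark cycle, randomized (n = 6–10/group), given i.p. dose in saline, 10% ethanol or 10% ethanol/1% DMSO vehicle; desipramine 20 mg/kg as reference. Directly after 30 min locomotor session, each mouse placed in water-filled cylinder (8 cm depth, 25 °C), videotaped 6 min; immobility over final 4 min timed by three observers, averaged.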

The nature of series [1]: Effect on locomotor activity in Swiss Webster (Harlan) mouse at 20 mg/kg, ip after 30 mins by automated activity monitoring system based assay. It counts as ADME, organism-based. The settings on record: in vivo, 0.5 h. In short, it runs like this: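 Mice in groups of five, 12 h light/dark, randomized (n = 6–10/group), dosed i.p. in saline, 10% ethanol or 10% ethanol/1% DMSO vehicle, desipramine 20 mg/kg reference. Each mouse put in Plexiglas enclosure right after injection; photobeam interruptions recorded for 30 min, with counts from the last 10 min quantified and analyzed.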

Series [2] concerns the target Alpha-1A adrenergic receptor (Homo sapiens, UniProt P35348). In words: Binding affinity to adrenoceptor alpha 1A (unknown origin).
Series [3] concerns the target Alpha-1B adrenergic receptor (Homo sapiens, UniProt P35368). In words: Binding affinity to adrenoceptor alpha 1B (unknown origin).
The target of series [4] is Alpha-2A adrenergic receptor (Homo sapiens, UniProt P08913). Kind of series: Binding affinity to adrenoceptor alpha 2A (unknown origin).
For series [5], the target named is Alpha-2B adrenergic receptor (Homo sapiens, UniProt P18089). In words: Binding affinity to adrenoceptor alpha 2B (unknown origin).
Series [6] addresses Alpha-2C adrenergic receptor (Homo sapiens, UniProt P18825). In words: Binding affinity to adrenoceptor alpha 2C (unknown origin).
In series [7] the target is Beta-1 adrenergic receptor (Homo sapiens, UniProt P08588). In words: Binding affinity to beta1 adrenoceptor (unknown origin).
For a further series, the target named is D(1A) dopamine receptor (Homo sapiens, UniProt P21728). In words: Binding affinity to dopamine D1 receptor (unknown origin).
A further series has as its target D(2) dopamine receptor (Homo sapiens, UniProt P14416). Kind of series: Binding affinity to dopamine D2 receptor (unknown origin).
A further series has as its target D(3) dopamine receptor (Homo sapiens, UniProt P35462). Kind of series: Binding affinity to dopamine D3 receptor (unknown origin).
A further series deals with D(4) dopamine receptor (Homo sapiens, UniProt P21917). In words: Binding affinity to dopamine D4 receptor (unknown origin).
The next series deals with D(1B) dopamine receptor (Homo sapiens, UniProt P21918). Kind of series: Binding affinity to dopamine D5 receptor (unknown origin).
In another series the target is Histamine H1 receptor (Homo sapiens, UniProt P35367). Kind of series: Binding affinity to histamine H1 receptor (unknown origin).
For the next series, the target named is Histamine H2 receptor (Homo sapiens, UniProt P25021). In words: Binding affinity to histamine H2 receptor (unknown origin).
The next series concerns the target Histamine H3 receptor (Homo sapiens, UniProt Q9Y5N1). In words: Binding affinity to histamine H3 receptor (unknown origin).
The next series deals with Histamine H4 receptor (Homo sapiens, UniProt Q9H3N8). Kind of series: Binding affinity to histamine H4 receptor (unknown origin).
Series [8] concerns the target Muscarinic acetylcholine receptor M1 (Homo sapiens, UniProt P11229). In words: Binding affinity to muscarinic acetylcholine receptor M1 (unknown origin).
Series [9] concerns the target Muscarinic acetylcholine receptor M2 (Homo sapiens, UniProt P08172). Kind of series: Binding affinity to muscarinic acetylcholine receptor M2 (unknown origin).
For series [10], the target named is Muscarinic acetylcholine receptor M3 (Homo sapiens, UniProt P20309). In words: Binding affinity to muscarinic acetylcholine receptor M3 (unknown origin).
Series [11] deals with Muscarinic acetylcholine receptor M4 (Homo sapiens, UniProt P08173). In words: Binding affinity to muscarinic acetylcholine receptor M4 (unknown origin).
The target in series [12] is Muscarinic acetylcholine receptor M5 (Homo sapiens, UniProt P08912). In words: Binding affinity to muscarinic acetylcholine receptor M5 (unknown origin).
In series [13] the target is Sodium-dependent serotonin transporter (Homo sapiens, UniProt P31645). Kind of series: Binding affinity to SERT (unknown origin).
Series [14] has as its target Sodium-dependent noradrenaline transporter (Homo sapiens, UniProt P23975). In words: Binding affinity to NET (unknown origin).
Series [15] has as its target Sodium-dependent dopamine transporter (Homo sapiens, UniProt Q01959). Kind of series: Binding affinity to DAT (unknown origin).
For a further series, the target named is Mu-type opioid receptor (Homo sapiens, UniProt P35372). Kind of series: Binding affinity to MOR (unknown origin).
For series [16], the target named is Delta-type opioid receptor (Homo sapiens, UniProt P41143). In words: Binding affinity to DOR (unknown origin).
For series [17], the target named is Kappa-type opioid receptor (Homo sapiens, UniProt P41145). In words: Binding affinity to KOR (unknown origin).
Series [18] concerns the target 5-hydroxytryptamine receptor 1A (Homo sapiens, UniProt P08908). In words: Binding affinity to 5HT1A receptor (unknown origin).
The target in series [19] is 5-hydroxytryptamine receptor 1B (Homo sapiens, UniProt P28222). Kind of series: Binding affinity to 5HT1B receptor (unknown origin).
In series [20] the target is 5-hydroxytryptamine receptor 1D (Homo sapiens, UniProt P28221). In words: Binding affinity to 5HT1D receptor (unknown origin).
For series [21], the target named is 5-hydroxytryptamine receptor 1E (Homo sapiens, UniProt P28566). Kind of series: Binding affinity to 5HT1E receptor (unknown origin).
Series [22] addresses 5-hydroxytryptamine receptor 2A (Homo sapiens, UniProt P28223). In words: Binding affinity to 5HT2A receptor (unknown origin).
Series [23] addresses 5-hydroxytryptamine receptor 2B (Homo sapiens, UniProt P41595). Kind of series: Binding affinity to 5HT2B receptor (unknown origin).
Series [24] addresses 5-hydroxytryptamine receptor 2C (Homo sapiens, UniProt P28335). In words: Binding affinity to 5HT2C receptor (unknown origin).
Series [25] concerns the target 5-hydroxytryptamine receptor 3A (Homo sapiens, UniProt P46098). Kind of series: Binding affinity to 5HT3 receptor (unknown origin).
In series [26] the target is 5-hydroxytryptamine receptor 5A (Homo sapiens, UniProt P47898). Kind of series: Binding affinity to 5HT5A receptor (unknown origin).
In series [27] the target is 5-hydroxytryptamine receptor 6 (Homo sapiens, UniProt P50406). Kind of series: Binding affinity to 5HT6 receptor (unknown origin).
In series [28] the target is T1, 5-hydroxytryptamine receptor 7 (Homo sapiens, UniProt P34969). In words: Binding affinity to 5HT7 receptor (unknown origin).
Series [29] concerns the target T1, 5-hydroxytryptamine receptor 7. In words: Binding affinity to 5HT7A receptor (unknown origin).
The target in series [30] is Sigma non-opioid intracellular receptor 1 (Homo sapiens, UniProt Q99720). Kind of series: Binding affinity to sigma1 receptor (unknown origin).
For series [31], the target named is Sigma intracellular receptor 2 (Homo sapiens, UniProt Q5BJF2). In words: Binding affinity to sigma2 receptor (unknown origin).

Active and inactive are the calls of the source. No cut-off for these calls is given here.

T1 sequence (P34969 whole entry): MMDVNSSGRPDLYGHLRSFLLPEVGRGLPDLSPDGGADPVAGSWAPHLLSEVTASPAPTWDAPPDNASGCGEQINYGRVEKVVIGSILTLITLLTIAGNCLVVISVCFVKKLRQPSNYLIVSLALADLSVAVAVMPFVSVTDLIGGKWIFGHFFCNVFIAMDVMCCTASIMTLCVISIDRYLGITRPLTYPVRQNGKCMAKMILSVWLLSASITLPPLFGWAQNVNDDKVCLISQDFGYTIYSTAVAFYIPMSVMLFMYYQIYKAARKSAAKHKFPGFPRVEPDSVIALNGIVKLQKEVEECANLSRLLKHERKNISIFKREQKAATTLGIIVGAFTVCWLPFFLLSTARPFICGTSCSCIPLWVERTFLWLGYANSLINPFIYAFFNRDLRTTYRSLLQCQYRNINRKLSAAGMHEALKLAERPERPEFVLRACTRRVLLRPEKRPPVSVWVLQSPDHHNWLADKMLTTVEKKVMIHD
Sequence of 5-hydroxytryptamine receptor 2B (P41595 whole entry): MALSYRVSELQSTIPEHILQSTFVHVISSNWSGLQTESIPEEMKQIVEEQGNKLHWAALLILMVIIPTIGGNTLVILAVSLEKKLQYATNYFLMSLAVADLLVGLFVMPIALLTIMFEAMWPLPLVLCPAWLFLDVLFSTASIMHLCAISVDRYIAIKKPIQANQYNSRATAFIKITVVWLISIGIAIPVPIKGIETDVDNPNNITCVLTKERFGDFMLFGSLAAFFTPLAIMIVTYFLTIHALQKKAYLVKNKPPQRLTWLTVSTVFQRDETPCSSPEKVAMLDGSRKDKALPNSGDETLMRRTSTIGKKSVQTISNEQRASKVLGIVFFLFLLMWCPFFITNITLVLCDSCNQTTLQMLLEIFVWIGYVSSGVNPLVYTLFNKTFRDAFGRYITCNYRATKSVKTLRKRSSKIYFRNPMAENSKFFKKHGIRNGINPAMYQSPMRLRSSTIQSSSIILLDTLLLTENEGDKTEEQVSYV
Sequence of D(3) dopamine receptor (P35462 whole entry): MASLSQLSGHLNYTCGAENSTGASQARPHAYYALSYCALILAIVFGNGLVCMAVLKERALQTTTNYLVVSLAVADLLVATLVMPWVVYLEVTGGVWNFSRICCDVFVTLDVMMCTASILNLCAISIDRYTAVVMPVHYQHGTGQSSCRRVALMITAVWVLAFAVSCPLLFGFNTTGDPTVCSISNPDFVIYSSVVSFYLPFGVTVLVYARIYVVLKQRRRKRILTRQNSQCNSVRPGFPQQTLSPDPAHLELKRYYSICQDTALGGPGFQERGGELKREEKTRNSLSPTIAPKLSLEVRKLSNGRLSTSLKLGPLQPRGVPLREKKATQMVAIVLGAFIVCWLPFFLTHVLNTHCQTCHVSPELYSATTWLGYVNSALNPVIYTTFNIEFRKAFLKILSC
Sequence of Alpha-2A adrenergic receptor (P08913 whole entry): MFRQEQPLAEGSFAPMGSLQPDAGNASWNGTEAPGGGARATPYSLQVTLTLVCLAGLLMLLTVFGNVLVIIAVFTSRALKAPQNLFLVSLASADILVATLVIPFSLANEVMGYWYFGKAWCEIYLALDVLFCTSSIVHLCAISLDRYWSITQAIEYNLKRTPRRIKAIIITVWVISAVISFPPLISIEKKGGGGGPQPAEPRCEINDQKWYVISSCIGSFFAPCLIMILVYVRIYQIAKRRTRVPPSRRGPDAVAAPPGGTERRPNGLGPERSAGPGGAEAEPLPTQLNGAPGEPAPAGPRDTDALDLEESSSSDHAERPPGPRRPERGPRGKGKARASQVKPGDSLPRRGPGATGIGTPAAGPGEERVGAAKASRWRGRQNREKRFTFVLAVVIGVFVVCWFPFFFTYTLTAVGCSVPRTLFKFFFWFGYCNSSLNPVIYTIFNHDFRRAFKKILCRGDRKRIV
Sequence of 5-hydroxytryptamine receptor 1B (P28222 whole entry): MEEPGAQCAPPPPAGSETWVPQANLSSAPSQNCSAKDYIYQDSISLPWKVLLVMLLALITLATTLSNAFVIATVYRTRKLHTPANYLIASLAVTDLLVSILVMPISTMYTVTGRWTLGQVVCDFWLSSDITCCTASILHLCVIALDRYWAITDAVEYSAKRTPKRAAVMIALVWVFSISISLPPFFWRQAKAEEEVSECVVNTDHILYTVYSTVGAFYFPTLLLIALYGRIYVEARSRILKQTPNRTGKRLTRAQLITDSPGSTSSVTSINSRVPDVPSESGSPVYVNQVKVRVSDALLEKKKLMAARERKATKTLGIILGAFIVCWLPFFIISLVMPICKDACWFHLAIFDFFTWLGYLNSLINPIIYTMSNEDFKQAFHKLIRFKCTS
Sequence of Muscarinic acetylcholine receptor M4 (P08173 whole entry): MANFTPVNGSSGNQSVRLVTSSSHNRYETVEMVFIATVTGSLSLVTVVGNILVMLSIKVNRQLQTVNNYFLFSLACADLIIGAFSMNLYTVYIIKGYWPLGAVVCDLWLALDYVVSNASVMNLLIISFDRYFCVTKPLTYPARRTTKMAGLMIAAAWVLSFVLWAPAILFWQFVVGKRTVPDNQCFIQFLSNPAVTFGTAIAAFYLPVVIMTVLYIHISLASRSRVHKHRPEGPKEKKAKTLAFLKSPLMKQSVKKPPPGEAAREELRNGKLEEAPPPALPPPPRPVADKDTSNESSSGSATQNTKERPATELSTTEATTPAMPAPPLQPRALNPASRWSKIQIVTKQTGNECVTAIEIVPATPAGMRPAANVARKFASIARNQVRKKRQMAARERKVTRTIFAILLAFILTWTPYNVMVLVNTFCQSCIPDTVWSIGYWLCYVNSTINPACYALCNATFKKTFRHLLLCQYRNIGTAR
Sequence of D(4) dopamine receptor (P21917 whole entry): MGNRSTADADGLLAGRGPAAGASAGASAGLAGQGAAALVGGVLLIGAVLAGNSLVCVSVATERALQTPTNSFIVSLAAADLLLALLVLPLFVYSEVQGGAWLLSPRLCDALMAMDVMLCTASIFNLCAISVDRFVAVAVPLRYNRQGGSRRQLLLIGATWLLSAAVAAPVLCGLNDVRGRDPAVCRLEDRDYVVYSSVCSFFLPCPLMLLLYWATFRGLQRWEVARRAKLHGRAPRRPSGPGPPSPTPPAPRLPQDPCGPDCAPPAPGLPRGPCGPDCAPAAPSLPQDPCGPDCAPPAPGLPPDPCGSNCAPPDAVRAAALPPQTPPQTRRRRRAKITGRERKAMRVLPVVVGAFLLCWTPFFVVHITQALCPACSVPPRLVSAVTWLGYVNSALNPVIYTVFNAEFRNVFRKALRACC
Sequence of Sodium-dependent dopamine transporter (Q01959 whole entry): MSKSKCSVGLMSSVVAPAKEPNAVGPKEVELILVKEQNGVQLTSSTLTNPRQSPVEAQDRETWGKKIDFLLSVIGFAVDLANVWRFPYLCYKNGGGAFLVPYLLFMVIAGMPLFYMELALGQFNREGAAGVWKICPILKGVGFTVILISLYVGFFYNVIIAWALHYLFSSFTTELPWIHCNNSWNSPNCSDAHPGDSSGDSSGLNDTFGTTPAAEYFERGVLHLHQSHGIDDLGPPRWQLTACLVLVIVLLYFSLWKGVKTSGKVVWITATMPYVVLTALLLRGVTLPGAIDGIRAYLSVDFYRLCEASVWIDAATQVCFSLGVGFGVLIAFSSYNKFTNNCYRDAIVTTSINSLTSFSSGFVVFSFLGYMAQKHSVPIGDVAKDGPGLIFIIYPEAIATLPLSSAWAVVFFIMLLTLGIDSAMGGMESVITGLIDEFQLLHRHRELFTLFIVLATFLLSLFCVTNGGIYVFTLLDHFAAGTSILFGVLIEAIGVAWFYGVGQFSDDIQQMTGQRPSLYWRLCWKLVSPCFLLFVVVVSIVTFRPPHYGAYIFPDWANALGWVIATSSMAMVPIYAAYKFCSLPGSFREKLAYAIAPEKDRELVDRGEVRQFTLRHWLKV
Sequence of Muscarinic acetylcholine receptor M5 (P08912 whole entry): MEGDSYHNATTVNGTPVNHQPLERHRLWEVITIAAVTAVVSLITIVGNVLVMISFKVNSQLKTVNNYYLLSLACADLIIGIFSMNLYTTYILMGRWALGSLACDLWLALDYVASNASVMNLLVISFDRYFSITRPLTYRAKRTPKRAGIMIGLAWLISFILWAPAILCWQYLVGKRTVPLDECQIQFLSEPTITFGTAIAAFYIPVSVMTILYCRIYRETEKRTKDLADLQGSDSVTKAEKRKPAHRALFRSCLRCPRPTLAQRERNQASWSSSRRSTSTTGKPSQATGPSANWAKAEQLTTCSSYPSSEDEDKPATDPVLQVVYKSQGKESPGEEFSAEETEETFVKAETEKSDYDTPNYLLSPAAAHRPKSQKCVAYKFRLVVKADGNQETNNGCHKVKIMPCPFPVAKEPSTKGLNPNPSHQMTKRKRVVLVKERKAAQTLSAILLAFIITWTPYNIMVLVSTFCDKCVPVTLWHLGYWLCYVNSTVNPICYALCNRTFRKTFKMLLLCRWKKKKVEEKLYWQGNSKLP
Sequence of Sodium-dependent serotonin transporter (P31645 whole entry): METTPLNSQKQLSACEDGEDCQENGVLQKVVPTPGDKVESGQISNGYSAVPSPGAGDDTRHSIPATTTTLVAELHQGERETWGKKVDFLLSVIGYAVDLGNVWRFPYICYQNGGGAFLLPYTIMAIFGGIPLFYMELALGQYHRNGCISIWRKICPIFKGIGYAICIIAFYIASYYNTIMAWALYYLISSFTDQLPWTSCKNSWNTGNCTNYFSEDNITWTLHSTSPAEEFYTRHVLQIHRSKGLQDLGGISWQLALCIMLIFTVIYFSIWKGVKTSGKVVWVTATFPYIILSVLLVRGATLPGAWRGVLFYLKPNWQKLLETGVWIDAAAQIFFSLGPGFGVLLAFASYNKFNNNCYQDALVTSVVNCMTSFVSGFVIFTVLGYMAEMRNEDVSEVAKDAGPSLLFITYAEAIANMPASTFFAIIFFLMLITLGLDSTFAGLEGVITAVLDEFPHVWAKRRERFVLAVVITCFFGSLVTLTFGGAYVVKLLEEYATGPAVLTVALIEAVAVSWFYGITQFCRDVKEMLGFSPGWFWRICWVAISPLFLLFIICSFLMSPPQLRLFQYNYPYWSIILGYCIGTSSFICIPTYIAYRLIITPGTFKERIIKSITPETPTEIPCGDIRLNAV

On to `Cc1nccc2c1C(C)(C)Nc1cc(Br)ccc1-2`, for which the result in the series with Mus musculus was Active. For the same compound, in series [1], the Activity entry is on record as “Non-Toxic”. Also, the Ki in [2], in series [3], in series [4], in [5], in series [6] and in series [7] was more than 10 µM throughout. In addition, the inhibitory constant (Ki) at D(1A) dopamine receptor, at D(2) dopamine receptor, on D(3) dopamine receptor, at D(4) dopamine receptor, on D(1B) dopamine receptor and at Histamine H1 receptor was more than 10 µM each time. Also, the inhibition constant Ki (at Histamine H2 receptor; at Histamine H3 receptor; at Histamine H4 receptor; in [8]; in series [9]; in [10]) was more than 10 µM throughout. Also, the Ki (in series [11]; in [12]; in [13]; in [14]; in series [15]; on Mu-type opioid receptor) was more than 10 µM in each case. Further, the Ki in series [16], in series [17], in series [18], in series [19], in series [20] and in series [21] was more than 10 µM each time. Also, the Ki in series [22] was more than 10 µM; in [23], 0.39 µM; in [24] it was more than 10 µM; in series [25], more than 10 µM; in series [26] it was more than 10 µM; in series [27] it was more than 10 µM. Besides, the Ki in series [28] was more than 10 µM; in [29], more than 10 µM; in series [30], 0.56 µM; in [31], more than 10 µM.

Turning to `CNCCCN1c2ccccc2CCc2ccccc21`, the outcome with Mus musculus was Active.

The values above are taken from ChEMBL document CHEMBL4610098, “Isolation and Synthesis of Veranamine, an Antidepressant Lead from the Marine Sponge Verongula rigida” (J Nat Prod, 2020).
